# Experimental data as given in ChEMBL document CHEMBL1255381, “Golgicide A reveals essential roles for GBF1 in Golgi assembly and function” (Nat Chem Biol, 2009).
# The source made the active and inactive calls. No cut-off for these calls is given here.
# How the values were obtained:
# Vero [1] = experiment: Effect on disruption of microtubules in african green monkey Vero cells at 5 ug/ml after 30 mins by immunofluorescence method; assay type: functional, cell-based; details: Chlorocebus sabaeus
# Procedure, shortened: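 They were then fixed and immunostained for microtubules, and microtubule morphology was judged by immunofluorescence microscopy against DMSO-treated cells.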
# Vero [2] = experiment: Induction of depolymerization of actin microfilaments in african green monkey Vero cells at 25 uM after 30 mins by immunofluorescence method; assay type: functional, cell-based; details: Chlorocebus sabaeus
SMILES,Activity (Vero [1]),Activity (Vero [2])
COC(=O)Nc1nc2cc(C(=O)c3cccs3)ccc2[nH]1,Active,–
C=C1[C@@H](C)[C@H]2[C@H](Cc3ccccc3)NC(=O)[C@]23OC(=O)/C=C/[C@H](O)CCC[C@@H](C)C/C=C/[C@H]3[C@@H]1O,–,Active
